The species named for one assay is Cavia porcellus. As to the kind of experiment: In vitro assessment of negative inotropy in the isolated Langendorff perfused guinea pig heart. Format: functional.
Another assay is filed under the species Rattus norvegicus. As to the kind of experiment: Concentration required to inhibit calcium-induced constriction of potassium-depolarized rat aorta by 50%. Format: functional.
The test system of another assay is Canis familiaris. As to the kind of experiment: Percent decrease in coronary vascular resistance in dogs at 150 u/kg intravenous dose. The format is functional, Canis lupus familiaris. In outline: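 Anaesthetized beagle dogs were implanted with catheters for blood pressure, left ventricular pressure and intravenous dosing, and given 150 µg/kg i.v. Coronary blood flow was measured by hydrogen clearance with platinum electrodes in the coronary sinus and femoral artery, and cardiac output by thermodilution. Coronary vascular resistance was derived from these measurements, and the duration-of-action half-life was followed in hours.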

The results in this text go back to ChEMBL document CHEMBL1124412, “Long acting dihydropyridine calcium antagonists. 2. 2-[2-Aminoheterocycloethoxy]methyl derivatives” (J Med Chem, 1989).

For orientation: IC50 means the midpoint of a concentration-inhibition curve. In turn, `CCO/C(O)=C1\C(COCCNc2nc(O)cs2)=NC(C)=C(C(=O)OC)C1c1cccc(Cl)c1Cl` (stereo unspecified) came in with a pIC25 in the assay filed under Cavia porcellus of 6.1. Moreover, the IC50 in the assay filed under Rattus norvegicus was 20 nM.

In the assay filed under Cavia porcellus, `CCO/C(O)=C1\C(COCCNC2=NC(=O)C(C)(C)N2)=NC(C)=C(C(=O)OC)C1c1cccc(Cl)c1Cl` (stereo unspecified) came in with a pIC25 of 6.2. Besides, the IC50 in the assay listed under Rattus norvegicus was 20 nM.

The compound `CCO/C(O)=C1\C(COCCNc2nccnc2NC)=NC(C)=C(C(=O)OC)C1c1cccc(Cl)c1Cl` (stereo unspecified) came in with a pIC25 in the assay listed under Cavia porcellus of 7. In the assay listed under Rattus norvegicus, the IC50 was 5.01 nM.

In the case of `CCO/C(O)=C1\C(COCCNc2n[s+]([O-])nc2OC)=NC(C)=C(C(=O)OC)C1c1cccc(Cl)c1Cl` (stereo unspecified), the pIC25 in the assay listed under Cavia porcellus is 7.1. Also, the IC50 in the assay filed under Rattus norvegicus was 10 nM.

In the assay listed under Cavia porcellus, `CCOC(=O)NC(=S)NCCOCC1=C(C(=O)OCC)C(c2cccc(Cl)c2Cl)/C(=C(\O)OC)C(C)=N1` (stereo unspecified) registered a pIC25 of 6.2. For the same compound, in the assay filed under Rattus norvegicus, the IC50 is 31.6 nM.

Consider `CCO/C(O)=C1\C(COCCNc2cc(Cl)ncn2)=NC(C)=C(C(=O)OC)C1c1cccc(Cl)c1Cl` (stereo unspecified), for which the pIC25 in the assay filed under Cavia porcellus came to 7.7. Besides, the IC50 in the assay filed under Rattus norvegicus was 12.6 nM.

In the assay filed under Cavia porcellus, `CCO/C(O)=C1\C(COCCNc2n[nH]c(N)n2)=NC(C)=C(C(=O)OC)C1c1cccc(C(F)(F)F)c1Cl` (stereo unspecified) came in with a pIC25 of 6.3. Further, in the assay listed under Rattus norvegicus, the IC50 is 3.98 nM.

In the case of `CCO/C(O)=C1\C(COCCNc2nc(N)n(C)n2)=NC(C)=C(C(=O)OC)C1c1cccc(Cl)c1Cl` (stereo unspecified), in the assay listed under Cavia porcellus, the pIC25 was 6.8. Moreover, in the assay listed under Rattus norvegicus, the IC50 was 3.98 nM.

As for `CCO/C(O)=C1\C(COCCNc2ccnc(O)n2)=NC(C)=C(C(=O)OC)C1c1cccc(Cl)c1Cl` (stereo unspecified), in the assay with Canis familiaris, the “Decrease in CVR” value is 62%. Besides, in the assay listed under Cavia porcellus, the pIC25 stood at 6.7. Further, the IC50 in the assay listed under Rattus norvegicus is 1.58 nM.

Turning to `CCO/C(O)=C1\C(C)=NC(COCCNc2n[nH]c(N)n2)=C(C(=O)OC)C1c1cccc(Cl)c1Cl` (stereo unspecified), in the assay filed under Cavia porcellus, the pIC25 came out at 5.5. The IC50 in the assay filed under Rattus norvegicus is 100 nM.

In turn, `CCO/C(O)=C1\C(COCCNc2n[nH]c(N)n2)=NC(C)=C(C(=O)OC)C1c1cccnc1Cl` (stereo unspecified) displayed a pIC25 in the assay filed under Cavia porcellus of 6. Also, the IC50 in the assay listed under Rattus norvegicus was 316 nM.

In the case of `COC(=O)C1=C(C)NC(C)=C(C(=O)OC)C1c1ccccc1[N+](=O)[O-]` [NIFEDIPINE], the “Decrease in CVR” value with Canis familiaris came out at 77%. Moreover, the pIC25 in the assay listed under Cavia porcellus was 7.5.

Consider `CCO/C(O)=C1\C(COCCNc2noc(N)n2)=NC(C)=C(C(=O)OC)C1c1cccc(Cl)c1Cl` (stereo unspecified), for which the “Decrease in CVR” value with Canis familiaris is 76%. Also, in the assay listed under Cavia porcellus, the pIC25 was 7.3. The IC50 in the assay filed under Rattus norvegicus was 3.16 nM.

Turning to `CCO/C(O)=C1\C(COCCNc2cc(O)ncn2)=NC(C)=C(C(=O)OC)C1c1cccc(Cl)c1Cl` (stereo unspecified), the pIC25 in the assay listed under Cavia porcellus is on record as 7.2. Besides, the IC50 in the assay listed under Rattus norvegicus is 1.26 nM.

Consider `CCO/C(O)=C1\C(COCCNc2n[nH]c(N)n2)=NC(C)=C(C(=O)OC)C1c1ccccc1Cl` (stereo unspecified), for which the pIC25 in the assay listed under Cavia porcellus is on record as 6.2. Moreover, the IC50 in the assay filed under Rattus norvegicus is 20 nM.

In turn, `CCO/C(O)=C1\C(COCCNc2nccnc2Cl)=NC(C)=C(C(=O)OC)C1c1cccc(Cl)c1Cl` (stereo unspecified) showed a pIC25 in the assay listed under Cavia porcellus of 7.4. Moreover, the IC50 in the assay listed under Rattus norvegicus was 2.51 nM.

Take `CCO/C(O)=C1\C(COCCNc2n[s+]([O-])nc2N)=NC(C)=C(C(=O)OC)C1c1cccc(Cl)c1Cl` (stereo unspecified): the pIC25 in the assay listed under Cavia porcellus is 7. Further, in the assay filed under Rattus norvegicus, the IC50 is 15.8 nM.

Consider `CCO/C(O)=C1\C(COCCNc2n[nH]c(N)n2)=NC(C)=C(C(=O)OC)C1c1cccc(Cl)c1Cl` (stereo unspecified), for which the “Decrease in CVR” value in the assay on Canis familiaris worked out at 70%. In the assay filed under Cavia porcellus, this compound showed a pIC25 of 6.3. Further, the IC50 in the assay listed under Rattus norvegicus was 6.31 nM.

Take `CCO/C(O)=C1\C(COCCNc2nc(O)cc(-c3ccccc3)n2)=NC(C)=C(C(=O)OC)C1c1cccc(Cl)c1Cl` (stereo unspecified): the pIC25 in the assay listed under Cavia porcellus amounted to 6.9. For the same compound, the concentration for half-maximal inhibition (IC50) in the assay filed under Rattus norvegicus is 7.94 nM.

Regarding `CCO/C(O)=C1\C(COCCNc2nccc(O)n2)=NC(C)=C(C(=O)OC)C1c1cccc(Cl)c1Cl` (stereo unspecified), in the assay with Canis familiaris, the “Decrease in CVR” value is on record as 70%. Besides, in the assay filed under Cavia porcellus, the pIC25 is 6.7. Further, the IC50 in the assay listed under Rattus norvegicus was 2.51 nM.

In the case of `CCO/C(O)=C1\C(COCCNc2cc(NC)ncn2)=NC(C)=C(C(=O)OC)C1c1cccc(Cl)c1Cl` (stereo unspecified), in the assay filed under Cavia porcellus, the pIC25 came out at 7.2. In addition, the IC50 in the assay filed under Rattus norvegicus is 3.16 nM.

`CCO/C(O)=C1\C(COCC/N=C(/N)S)=NC(C)=C(C(=O)OC)C1c1cccc(Cl)c1Cl` (stereo unspecified) showed a pIC25 in the assay filed under Cavia porcellus of 7.2. In the assay filed under Rattus norvegicus, the IC50 was 1 nM.

On to `CCO/C(O)=C1\C(COCCNc2n[nH]c(N)n2)=NC(C)=C(C(=O)OC)C1c1cccc(Cl)c1` (stereo unspecified), for which, in the assay listed under Rattus norvegicus, the IC50 was 126 nM.

In the assay filed under Cavia porcellus, `CCO/C(O)=C1\C(COCCNc2n[nH]c(O)n2)=NC(C)=C(C(=O)OC)C1c1cccc(Cl)c1Cl` (stereo unspecified) displayed a pIC25 of 6.4. The IC50 in the assay filed under Rattus norvegicus is 10 nM.
